Article PMC10832541 (Microbial Biotechnology, 2024)
In brackets after ≈: the same amount, converted by molar mass. Entries after “also recorded” stand apart in the source; their conditions may differ.

Legend:
[1] = in water, compared with NOS‐R at pH 6.0; ref Zhao et al., 2023; cited from earlier work
Enterococcus faecalis = assay: In vitro antibacterial activity; format: cell-based; conditions: Enterococcus faecalis strains; CLSI guidelines; range over strains
Enterococcus faecium = assay: In vitro antibacterial activity; format: cell-based; conditions: Enterococcus faecium strains; CLSI guidelines; range over strains
MRSA infection = assay: In vivo protection of mice infected with MRSA; conditions: data not shown
[2] = system: MRSA, MRSE, Enterococcus faecalis and Enterococcus faecium; assay: In vitro antibacterial activity, MIC range over all tested pathogens; format: cell-based; conditions: E. faecalis and E. faecium strains
MRSE = assay: In vitro antibacterial activity; format: cell-based, methicillin‐resistant Staphylococcus epidermidis; conditions: MRSE strains; CLSI guidelines; range over strains
MRSA = assay: In vitro antibacterial activity; format: cell-based, methicillin‐resistant Staphylococcus aureus; conditions: MRSA strains; CLSI guidelines; range over strains
[3] = Aqueous solubility at pH 5.0 to 7.0; format: physicochemical; conditions: pH 6, water
Method in brief: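 Test compound quantified by HPLC against a standard curve (31.25–1000 ng/mL), with linear regression of peak area against concentration. Aqueous solubility was determined in solutions of pH 5.0 to 7.0, following a previously described method.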

SrGT822 = assay: Substrate spectrum of SrGT822; format: biochemical, Streptomyces sp. 147326; conditions: dTDP‐L‐rhamnose as donor; LC-MS analysis; products not purified
Method in brief: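 SrGT822 from Streptomyces sp. 147326 carried a C-terminal His-tag in pET22b(+). It was expressed in E. coli BL21(DE3) with 0.5 mM IPTG at 20°C for 12 h and purified by nickel affinity. Seventeen compounds from various classes were tested as acceptors, with dTDP-L-rhamnose as donor, under the optimized reaction parameters.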

| Compound | aqueous solubility [1] | MIC (Enterococcus faecalis) | MIC (Enterococcus faecium) | in vivo protection against MRSA infection (MRSA infection) | MIC values against all the tested pathogens [2] | MIC (MRSE) | MIC (MRSA) | solubility [3] | conversion rate (monorhamnosylation as a substrate of SrGT822) (SrGT822) |
| --- | --- | --- | --- | --- | --- | --- | --- | --- | --- |
| C=C(NC(=O)c1csc(-c2nc3c(cc2O)-c2nc(cs2)C(=O)NC(C(C)O)C(=O)N/C(=C\C)c2nc(cs2)C(=O)NC2CC(O)C(=O)OCc4cccc5[nH]c(c(C)c45)C(=O)SCC(NC(=O)c4csc2n4)c2nc-3cs2)n1)C(N)=O (stereo not shown) [NOS, Nosiheptide] | 0.0283 µg/mL (≈ 0.0232 µM) | 0.0078 to 0.0156 µg/mL | 0.0078 to 0.0156 µg/mL | – | – | – | – | – | – |
| C=C(NC(=O)c1csc(-c2nc3c(cc2O[C@@H]2O[C@@H](C)[C@H](O)[C@@H](O)[C@H]2O)-c2nc(cs2)C(=O)NC(C(C)O)C(=O)N/C(=C\C)c2nc(cs2)C(=O)NC2CC(O)C(=O)OCc4cccc5[nH]c(c(C)c45)C(=O)SCC(NC(=O)c4csc2n4)c2nc-3cs2)n1)C(N)=O (stereo partly shown) [NOS‐R] | – | 0.0078 to 0.0156 µg/mL | 0.0078 to 0.0156 µg/mL | new protective effect against MRSA infection in mice; also recorded: potential in vivo protection | 0.0078 to 0.0625 µg/mL | 0.03125 to 0.0625 µg/mL | 0.03125 to 0.0625 µg/mL | 0.526 µg/mL (≈ 0.384 µM) | – |
| CN[C@H](CC(C)C)C(=O)N[C@H]1C(=O)N[C@@H](CC(N)=O)C(=O)N[C@H]2C(=O)N[C@H]3C(=O)N[C@H](C(=O)N[C@H](C(=O)O)c4cc(O)cc(O)c4-c4cc3ccc4O)[C@H](O)c3ccc(c(Cl)c3)Oc3cc2cc(c3O[C@@H]2O[C@H](CO)[C@@H](O)[C@H](O)[C@H]2O[C@H]2C[C@](C)(N)[C@H](O)[C@H](C)O2)Oc2ccc(cc2Cl)[C@H]1O [Vancomycin] | – | 1 to 2 µg/mL | 1 to 2 µg/mL | – | 0.125 to 2 µg/mL | 0.125 to 1 µg/mL | 0.25 to 2 µg/mL | – | – |
| nocathiacin I [compound 17] | – | – | – | – | – | – | – | – | below 60% |
